ChEMBL document CHEMBL5303300, “EUbOPEN Chemogenomics Library - Multiplex” (2023)
Where “and” joins values, the source holds several entries; their conditions need not be identical. Identical values can stand only once.

Test system: Fibroblast
Experiment: Multiplex assay against human fibroblast
Format: toxicity, cell-based
Details: number of replicates 2
Outline: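 At seeding, live cells were stained with Hoechst33342, BioTracker Green Microtubule Cytoskeleton Dye, MitoTracker Red and Annexin V Alexa Fluor 680. After compound addition they were imaged on a CQ1 microscope at 37°C and 5% CO2, and CellPathfinder machine-learning gating sorted them into Hoechst high-intensity objects or normal cells, with normal cells further split into healthy, pyknosed or fragmented nuclei and pyknosed cells into mitotic or apoptotic. Tubulin, mitochondrial-mass and membrane-permeability phenotypes are given as per cents of cells with healthy nuclei.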

[1] = 12 h, 1 µM, compound concentration 1 uM
[2] = 12 h, 10 µM, compound concentration 10 uM
[3] = 24 h, 1 µM, compound concentration 1 uM
[4] = 24 h, 10 µM, compound concentration 10 uM
[5] = 48 h, 1 µM, compound concentration 1 uM
[6] = 48 h, 10 µM, compound concentration 10 uM

CC(C)NC(=O)[C@H]1CCC[C@H]1Nc1nc(Nc2ccc(C(=O)N(C)C3CCN(C)CC3)cc2)ncc1Cl
Population Apoptotic (%) [1]: 45% and 33%
Population Fragmented Nuclei (%) [1]: 7% and 8%
Population Healthy Nuclei (%) [1]: 62% and 61%
Population Hoechst High Intensity Objects (%) [1]: 0%
Population Membrane Permeable-Phenotype (%) [1]: 8%
Population Mitochondria Different-Phenotype (%) [1]: 0% and 2%
Population Mitotic Cells (%) [1]: 54% and 66%
Population Normal (%) [1]: 100%
Population Pyknosed Nuclei (%) [1]: 30% and 29%
Population Tubulin-Different-Phenotype (%) [1]: 20% and 12%
Total Cell Count [1]: 109 and 134
Population Apoptotic (%) [2]: 62% and 51%
Population Fragmented Nuclei (%) [2]: 19% and 12%
Population Healthy Nuclei (%) [2]: 62% and 75%
Population Hoechst High Intensity Objects (%) [2]: 0%
Population Membrane Permeable-Phenotype (%) [2]: 0% and 4%
Population Mitochondria Different-Phenotype (%) [2]: 3% and 6%
Population Mitotic Cells (%) [2]: 37% and 48%
Population Normal (%) [2]: 100%
Population Pyknosed Nuclei (%) [2]: 18% and 12%
Population Tubulin-Different-Phenotype (%) [2]: 51% and 44%
Total Cell Count [2]: 177 and 250
Population Apoptotic (%) [3]: 48% and 58%
Population Fragmented Nuclei (%) [3]: 8% and 10%
Population Healthy Nuclei (%) [3]: 60% and 59%
Population Hoechst High Intensity Objects (%) [3]: 0%
Population Membrane Permeable-Phenotype (%) [3]: 14% and 7%
Population Mitochondria Different-Phenotype (%) [3]: 0%
Population Mitotic Cells (%) [3]: 51% and 41%
Population Normal (%) [3]: 100%
Population Pyknosed Nuclei (%) [3]: 30%
Population Tubulin-Different-Phenotype (%) [3]: 16% and 13%
Total Cell Count [3]: 127 and 136
Population Apoptotic (%) [4]: 65% and 66%
Population Fragmented Nuclei (%) [4]: 16% and 13%
Population Healthy Nuclei (%) [4]: 64% and 71%
Population Hoechst High Intensity Objects (%) [4]: 0%
Population Membrane Permeable-Phenotype (%) [4]: 2% and 0%
Population Mitochondria Different-Phenotype (%) [4]: 9% and 6%
Population Mitotic Cells (%) [4]: 34% and 33%
Population Normal (%) [4]: 100%
Population Pyknosed Nuclei (%) [4]: 18% and 15%
Population Tubulin-Different-Phenotype (%) [4]: 40% and 28%
Total Cell Count [4]: 171 and 258
Population Apoptotic (%) [5]: 67% and 75%
Population Fragmented Nuclei (%) [5]: 14%
Population Healthy Nuclei (%) [5]: 62% and 59%
Population Hoechst High Intensity Objects (%) [5]: 0%
Population Membrane Permeable-Phenotype (%) [5]: 8% and 4%
Population Mitochondria Different-Phenotype (%) [5]: 0% and 1%
Population Mitotic Cells (%) [5]: 32% and 24%
Population Normal (%) [5]: 100%
Population Pyknosed Nuclei (%) [5]: 22% and 26%
Population Tubulin-Different-Phenotype (%) [5]: 15% and 11%
Total Cell Count [5]: 127 and 141
Population Apoptotic (%) [6]: 78% and 82%
Population Fragmented Nuclei (%) [6]: 17% and 12%
Population Healthy Nuclei (%) [6]: 64% and 69%
Population Hoechst High Intensity Objects (%) [6]: 0%
Population Membrane Permeable-Phenotype (%) [6]: 4% and 5%
Population Mitochondria Different-Phenotype (%) [6]: 6% and 2%
Population Mitotic Cells (%) [6]: 21% and 17%
Population Normal (%) [6]: 99% and 100%
Population Pyknosed Nuclei (%) [6]: 17% and 18%
Population Tubulin-Different-Phenotype (%) [6]: 36% and 18%
Total Cell Count [6]: 160 and 243
